Experimental findings from ChEMBL document CHEMBL1135457 (J Med Chem, 2002) are described below.

Assay [1] deals with T1, Progesterone receptor (Homo sapiens) (UniProt P06401).
T1 sequence (whole entry): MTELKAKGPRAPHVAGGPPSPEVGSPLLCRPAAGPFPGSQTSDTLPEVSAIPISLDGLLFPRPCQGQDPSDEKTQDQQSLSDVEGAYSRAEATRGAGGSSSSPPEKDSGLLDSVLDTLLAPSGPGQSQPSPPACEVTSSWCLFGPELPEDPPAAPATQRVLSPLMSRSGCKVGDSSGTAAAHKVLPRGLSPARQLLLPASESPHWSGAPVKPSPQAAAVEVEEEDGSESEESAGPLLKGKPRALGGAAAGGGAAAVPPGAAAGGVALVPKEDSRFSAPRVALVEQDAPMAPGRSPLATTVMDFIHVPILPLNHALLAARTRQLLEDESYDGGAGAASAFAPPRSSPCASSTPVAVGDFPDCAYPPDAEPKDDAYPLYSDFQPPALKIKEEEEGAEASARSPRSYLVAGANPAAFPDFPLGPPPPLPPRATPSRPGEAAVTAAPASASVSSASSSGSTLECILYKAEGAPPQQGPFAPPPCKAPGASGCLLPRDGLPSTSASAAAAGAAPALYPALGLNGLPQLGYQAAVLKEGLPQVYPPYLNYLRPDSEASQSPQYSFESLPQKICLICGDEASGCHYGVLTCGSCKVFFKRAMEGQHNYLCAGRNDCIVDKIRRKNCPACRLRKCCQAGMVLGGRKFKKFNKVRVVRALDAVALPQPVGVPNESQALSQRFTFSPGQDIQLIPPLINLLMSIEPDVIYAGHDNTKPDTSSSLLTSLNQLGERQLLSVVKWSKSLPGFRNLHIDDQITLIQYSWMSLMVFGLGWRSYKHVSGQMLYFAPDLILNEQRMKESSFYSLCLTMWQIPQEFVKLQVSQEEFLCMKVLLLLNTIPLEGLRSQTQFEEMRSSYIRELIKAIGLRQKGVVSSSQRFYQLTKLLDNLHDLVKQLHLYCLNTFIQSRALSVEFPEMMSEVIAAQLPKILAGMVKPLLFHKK

In a further assay the target is T2, Androgen receptor (Homo sapiens, UniProt P10275).
T2 sequence (P10275 whole entry): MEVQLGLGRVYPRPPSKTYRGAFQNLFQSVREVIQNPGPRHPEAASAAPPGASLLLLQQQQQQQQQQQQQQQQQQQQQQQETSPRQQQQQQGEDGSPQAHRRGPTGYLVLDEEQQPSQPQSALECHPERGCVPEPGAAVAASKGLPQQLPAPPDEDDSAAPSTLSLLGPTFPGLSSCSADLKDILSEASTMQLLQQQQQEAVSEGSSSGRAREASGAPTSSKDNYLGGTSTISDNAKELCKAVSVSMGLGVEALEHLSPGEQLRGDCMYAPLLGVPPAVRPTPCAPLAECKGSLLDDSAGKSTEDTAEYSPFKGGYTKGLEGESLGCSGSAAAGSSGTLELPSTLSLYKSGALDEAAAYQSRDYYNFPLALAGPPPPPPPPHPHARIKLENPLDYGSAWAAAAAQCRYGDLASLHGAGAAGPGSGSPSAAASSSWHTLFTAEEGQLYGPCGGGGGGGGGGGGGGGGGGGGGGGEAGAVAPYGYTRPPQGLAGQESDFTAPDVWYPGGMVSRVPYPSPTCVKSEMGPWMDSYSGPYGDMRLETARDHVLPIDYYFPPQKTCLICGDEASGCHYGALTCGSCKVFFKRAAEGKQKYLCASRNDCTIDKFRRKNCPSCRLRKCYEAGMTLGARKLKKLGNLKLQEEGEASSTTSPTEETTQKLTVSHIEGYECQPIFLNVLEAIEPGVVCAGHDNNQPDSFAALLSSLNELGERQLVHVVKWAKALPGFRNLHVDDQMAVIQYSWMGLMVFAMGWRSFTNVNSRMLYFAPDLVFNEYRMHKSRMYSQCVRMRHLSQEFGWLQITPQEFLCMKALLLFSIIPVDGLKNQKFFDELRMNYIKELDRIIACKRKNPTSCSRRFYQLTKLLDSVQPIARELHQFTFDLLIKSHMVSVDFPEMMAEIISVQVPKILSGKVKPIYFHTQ
As to the kind of experiment: Displacement of [3H]DHT from human Androgen receptor. An outline of the steps: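 Whole-cell extract of Sf9 cells infected with baculovirus expressing human AR (MOI 2, harvested 48 h), sonicated in pH 7.2 HEPES/molybdate/glycerol buffer. Extract bound to hydroxylapatite with 1 nM [3H]DHT and compound (0.01 nM–30 μM) in triplicate, 1 h, 4 °C. Nonspecific binding from 10 μM unlabeled DHT. Filtration, scintillation counting, sigmoidal IC50, Cheng–Prusoff Ki (Kd 0.4 nM).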
(In general: Loss of bound radioactivity is the signal in a displacement assay; it reports binding, not function.)

On to `O=C1CC[C@@]2(Cc3ccccc3)c3ccc(O)cc3CC[C@@H]2C1`, for which, in assay [1], the Kif is over 1000 nM. `CC#C[C@@]1(O)CC[C@@]2(Cc3ccccc3)c3ccc(O)cc3CC[C@@H]2C1`: the affinity on Androgen receptor, expressed as Ki, was 650 nM.
